Screening results deposited in PubChem BioAssay by The Scripps Research Institute Molecular Screening Center.
Compounds with a hit are over-represented: about 2.4% of the library has one in this group of screens.
HTR5A inv ctr: HTR5A inverse agonists in luminescence cell assay, primary screen, counter-screen for OPRM1-OPRD1 heterodimer inverse agonist project, full-deck HTS | HTR5A cell line, inverse agonism | AID 504634, 2011 | inhibition, % at 9.3 µM | hit rate 0.083% among 340,000; in the data active = inhibition mostly above about 23%, no sharp cut-off; inactive = mostly below about 18%
Target sequence (P47898 whole entry, looked up): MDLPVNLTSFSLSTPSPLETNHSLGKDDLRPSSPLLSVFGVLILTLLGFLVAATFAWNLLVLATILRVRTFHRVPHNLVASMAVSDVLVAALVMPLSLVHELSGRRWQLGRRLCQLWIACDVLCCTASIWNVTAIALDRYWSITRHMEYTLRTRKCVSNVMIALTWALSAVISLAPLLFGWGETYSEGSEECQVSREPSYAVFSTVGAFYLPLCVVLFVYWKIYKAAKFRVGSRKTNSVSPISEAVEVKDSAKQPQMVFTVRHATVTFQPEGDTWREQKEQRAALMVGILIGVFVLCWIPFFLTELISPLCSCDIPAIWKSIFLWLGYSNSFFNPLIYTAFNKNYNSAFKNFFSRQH
MC4R ag barr: MC4R agonists recruiting beta-arrestin, primary screen, cell-based, luminescence, agonist arm of biased-ligand search | Melanocortin receptor 4 (Homo sapiens), P32245 | U2OS MC4R beta-arrestin complementation; percent of melanotan II response, DMSO zero | activation, % at 8.9 µM | hit rate 0.98% among 360,000 | AID 540308, 2011;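 active = activation above a per-plate cutoff, the mean activation of sample wells on that plate plus 3 SD, cut at about 8% in these data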
Target sequence (P32245 whole entry, looked up): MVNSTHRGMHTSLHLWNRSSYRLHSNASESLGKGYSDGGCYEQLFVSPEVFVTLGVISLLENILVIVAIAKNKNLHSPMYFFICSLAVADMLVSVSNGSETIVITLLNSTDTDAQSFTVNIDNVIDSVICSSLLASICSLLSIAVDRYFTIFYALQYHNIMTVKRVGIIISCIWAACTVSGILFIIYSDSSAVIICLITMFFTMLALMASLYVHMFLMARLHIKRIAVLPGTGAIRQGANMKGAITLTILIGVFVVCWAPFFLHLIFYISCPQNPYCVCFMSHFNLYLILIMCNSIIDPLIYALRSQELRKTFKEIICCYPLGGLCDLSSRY
OPRM1-OPRD1 inv: inverse agonists of MOR-DOR heterodimerization, primary screen, cell-based, luminescence; inhibition, % at 9.3 µM; AID 504357, 2011; hit rate 0.21% among 340,000; cell-based MOR-DOR heterodimer luminescence, inverse agonism; in the data active = inhibition above about 22%, passing the limit was not always enough
MC4R antag cAMP: MC4R antagonists of cAMP signaling, primary screen, cell-based, TR-FRET, antagonist arm of biased-ligand search | Melanocortin receptor 4 (Homo sapiens), P32245 | MC4R-expressing cells, MTII-stimulated cAMP, LANCE TR-FRET | inhibition, % at 6.5 µM | hit rate 0.48% among 360,000 | AID 540295, 2011;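 active = inhibition above its plate's cutoff, the mean of tested wells on that plate plus 3 SD, cut at about 29% in these data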
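material = U2OS cells stably expressing human melanocortin 4 receptor (MC4R) | also added = Melanotan II challenge | dosing = single nominal compound dose of 6.5 µM | detection = TR-FRET with Eu-cAMP and labeled anti-cAMP, 671 nm | replication = singlicate | timing = compound 30 min, challenge 1 h, detection 1 h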
HTR5A ag ctr: HTR5A agonists in luminescence cell assay, primary screen, counter-screen for OPRM1-OPRD1 heterodimer agonist project, full-deck HTS. 5-hydroxytryptamine receptor 5A (Homo sapiens), P47898. AID 504692, 2011. hit rate 0.61% among 340,000. activation, % at 9.3 µM. cell-based; in the data active = activation mostly above about 9.5%, no sharp cut-off; inactive = mostly below about 7.6%
OPRM1-OPRD1 ag: agonists of OPRM1-OPRD1 heterodimerization, primary screen, cell-based, luminescence; hit rate 0.3% among 340,000; AID 504326, 2011; Mu-type opioid receptor (Homo sapiens) + Delta-type opioid receptor (Homo sapiens), …; activation, % at 9.3 µM; cells
OPRM1-D1 ag cf: agonists of MOR-DOR heterodimerization, confirmation, cell-based, luminescence; hit rate 45% among 830; AID 504904, 2011; activation, % at 9.3 µM; cells, luminescence complementation; shares compounds with OPRM1-OPRD1 ag
HTR5A ag ctr2: HTR5A agonists in cells, counter-screen for OPRM1-OPRD1 heterodimer agonist project, cell-based, luminescence. shares compounds with OPRM1-OPRD1 ag. HTR5A agonist counterscreen. activation, % at 9.3 µM. hit rate 8% among 830. AID 504905, 2011; in the data active = activation above about 17%
Of the large screens only hits and unclear results are named; the others gave an inactive call (follow-up assays come after a bar, where shown). Rule as the data show it, unless noted: active = activation above about 18%; inactive = the rest.

C#C[C@]1(O)CCC2C3CCC4=Cc5oncc5CC4(C)C3CCC21C (stereo partly drawn)	none
O=C1C=CC(=O)c2c(O)c(N3CCN(CCOCCO)CC3)c(Br)c(O)c21	OPRM1-OPRD1 ag 25.2 | OPRM1-D1 ag cf inactive | HTR5A ag ctr2 inactive
CN(Cc1c(C(=O)N/N=C/c2cccc(Cl)c2)nnn1-c1nonc1N)c1ccccc1	none
CC1=C(C(=O)Nc2nc3ccccc3s2)C(c2ccco2)C(C#N)=C(SCC(=O)NC2CCCCC2)N1 (stereo not drawn)	OPRM1-OPRD1 ag 25.6 | OPRM1-D1 ag cf inactive | HTR5A ag ctr2 inactive
CS(=O)(=O)N1CCN(c2nnc(-c3ccccc3)c3ccccc23)CC1	none
COc1cccc(N2C(=NC(=O)C3CCCO3)SC3CS(=O)(=O)CC32)c1 (stereo not drawn)	none
CN(C)CCCC(=O)c1ccc2c(c1)OCO2	none
O=C(CSc1ccc(Cl)cc1)Nc1ccc(-c2nc3ccccc3[nH]2)cc1	MC4R ag barr 10.2, HTR5A ag ctr 12.6, OPRM1-OPRD1 ag 32.1 | OPRM1-D1 ag cf 171.3 | HTR5A ag ctr2 inactive
CCc1ccc(Nc2n[n+](-c3ccccc3)c(-c3c(Cl)cccc3Cl)s2)cc1	OPRM1-OPRD1 ag 27.0 | OPRM1-D1 ag cf 72.8 | HTR5A ag ctr2 inactive
Cc1ccc(NC(=O)C(=O)NCCOc2ccc(Cl)cc2)c(C)c1	MC4R ag barr 8.8
COc1cc(/C=C2/NC(=O)NC2=O)cc(Br)c1OCc1ccccc1	none
O=C(OCC(=O)N1CCCCC1)c1cc(=O)[nH]c2ccccc12	HTR5A ag ctr 12.8
Oc1ccc(-c2csc(Nc3ncccn3)n2)cc1	OPRM1-OPRD1 ag 22.6 | OPRM1-D1 ag cf inactive | HTR5A ag ctr2 inactive
CCOC(=O)C(=CNc1ccc(NC2=NCC(C)S2)cc1)C(=O)OCC (stereo not drawn)	HTR5A ag ctr 9.8
CN1CCN(C(=O)C2=C[C@@H](C3CC3)C[C@@H](OCc3ccc(CO)cc3)O2)CC1	none
COc1cc(/C=N\NC(=O)c2ccc(-c3ccccc3)cc2)ccc1OCC(N)=O	MC4R ag barr 26, HTR5A ag ctr 11, OPRM1-OPRD1 ag 20
Cc1ccc(C(=O)c2c(C)oc3c2C(=O)C(=O)c2ccccc2-3)cc1	HTR5A ag ctr 14, OPRM1-OPRD1 ag 34 | OPRM1-D1 ag cf inactive | HTR5A ag ctr2 inactive
O=C(CN(Cc1ccccc1)C(=O)CNS(=O)(=O)c1ccccc1)NCC1CCCO1 (stereo not drawn)	none
CCNC(=S)N1N=C2c3ccccc3CCC2C1c1ccc(F)cc1 (stereo not drawn)	none (no result: HTR5A inv ctr, OPRM1-OPRD1 inv, HTR5A ag ctr, OPRM1-OPRD1 ag)
COCCCn1c(N)c(-c2nc3ccccc3n2C)c2nc3ccccc3nc21	OPRM1-OPRD1 ag 117.2 | OPRM1-D1 ag cf 142.5 | HTR5A ag ctr2 inactive
Cc1ccc(-n2sc3cc(F)ccc3c2=O)c(C)c1	MC4R ag barr 8.8 (no result: HTR5A inv ctr, OPRM1-OPRD1 inv, HTR5A ag ctr, OPRM1-OPRD1 ag)
Cc1nnc(SCC(=O)N2CC(=O)Nc3ccccc32)s1	none
Cc1ccc(NC(=O)CCn2c(=S)oc3ccccc32)cc1F	MC4R ag barr 8.3
CC(=O)c1c(C)nc2ccc(Br)cc2c1-c1ccccc1	none
O=C(CCl)N(c1ccccc1)c1c[nH]c2ccccc12	MC4R ag barr 19, HTR5A ag ctr 40, OPRM1-OPRD1 ag 39
CC1C(=O)CC(c2ccccc2)N(C)C1c1ccccc1 (stereo not drawn)	MC4R ag barr 9.1
COc1cc2cc3c(N)c(C(=O)Nc4sc(C)c(C)c4C#N)sc3nc2cc1OC	OPRM1-OPRD1 ag 117.3 | OPRM1-D1 ag cf 22.5 | HTR5A ag ctr2 inactive
Cc1cc(NC(=O)Nc2ccccc2F)ccc1Br	MC4R ag barr 8.7
S=C(Nc1ccc(Cl)cc1)c1nc2ccccc2s1	MC4R ag barr 8.6
CC1(C(=O)NCc2cccc3ccccc23)CCN1Cc1ccccc1OC(F)F (stereo not drawn)	none (no result: HTR5A inv ctr, OPRM1-OPRD1 inv, HTR5A ag ctr, OPRM1-OPRD1 ag)
O=P(C(=S)Nc1ccccc1Cl)(c1ccccc1)c1ccccc1	none (no result: HTR5A inv ctr, OPRM1-OPRD1 inv, HTR5A ag ctr, OPRM1-OPRD1 ag)
COc1ccccc1N1CCN(C(c2cccs2)C(C)NC(=O)c2cccs2)CC1 (stereo not drawn)	OPRM1-OPRD1 ag 23.4 | OPRM1-D1 ag cf inactive | HTR5A ag ctr2 inactive
O=C1/C(=C/c2ccncc2)Cc2ccccc21	none
CCCCn1c(N)c(N(CCOC)C(=O)c2cc(=O)[nH]c3ccccc23)c(=O)[nH]c1=O	none
CC(C)C(=O)NC(C)C(c1cccs1)N1CCN(c2ccccc2)CC1 (stereo not drawn)	OPRM1-OPRD1 ag 30.0 | OPRM1-D1 ag cf 28.8 | HTR5A ag ctr2 inactive
CCCSC1=C(C#N)C(c2ccc(OC)cc2)C2=C(CC(C)(C)CC2=O)N1 (stereo not drawn)	HTR5A ag ctr 11
CCn1c(C)nc2cc(C(=O)N/N=C(\C)c3ccccc3O)ccc21	HTR5A ag ctr 10
COc1cccc(N2CCN(Cc3nc4scc(-c5ccccc5)c4c(=O)[nH]3)CC2)c1	none
COCC(=O)OC1CCn2c1nc1c2C(=O)C(C)=C(NC(C)=O)C1=O (stereo not drawn)	OPRM1-OPRD1 ag 22.6 | OPRM1-D1 ag cf inactive | HTR5A ag ctr2 inactive
CC(C)(C)CC(C)(C)c1ccc(O)c(CN2CCN(CCC#N)CC2)c1	none
CCOc1ccc(OCC)c(-c2c(=O)n(OCc3ccccc3Br)c3ccccc3[n+]2[O-])c1	none
